Calls of active or inactive are those of the source. The rule behind the calls is not given here.
Experiments:
[1] = tested on: hTERT-BJ; experiment: Induction of autophagy in human hTERT-BJ cells transformed with hTert, small t, shRNAs against p53 and pRb and H-RasV12-ER assessed as increase in LC3-2 to LC3-1 ratio at 5 uM after 24 hrs by immunoblot analysis relative to control; type: functional
Outline: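 Fully transformed BJ fibroblasts (hTert, small t, shRNAs to p53 and pRb, H-RasV12-ER) grown at 37 °C, 5% CO2 in 10% FBS medium; treated 24 h at 5 μM. Triton lysis, 14% SDS-PAGE, LC3 immunoblot; LC3-II/LC3-I band ratio relative to DMSO-treated control, under 2-fold induction deemed insignificant.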

[2] = tested on: hTERT-BJ; experiment: Inhibition of mitotic progression in human hTERT-BJ cells transformed with hTert, small t, shRNAs against p53 and pRb and H-RasV12-ER assessed as increase in phosphorylated histone H3 (Ser10) level at 5 uM after 24 hrs by immunoblot analysis relative to control; type: functional
Outline: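 Fully transformed BJ fibroblasts (hTert, small t, shRNAs to p53 and pRb, H-RasV12-ER) treated 24 h at 5 μM. Immunoblot protocol as for HeLa. pH3 (Ser10) band intensity expressed as fold of DMSO control; under 2-fold counted as insignificant.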

[3] = Intrinsic clearance in pooled female rat liver microsomes assessed per mg protein at 3 uM preincubated for 5 mins followed by NADPH addition measured after 45 mins by LC-MS/MS method; type: ADME, microsome; conditions: read-out: CLH
Outline: (§1)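 Pooled female or male rat liver microsomes (0.3 mg protein/mL) with substrate at final 3 μM in 0.1 M phosphate pH 7.4. Pre-incubated 5 min at 37 °C, then started with NADPH (final 1 mM). Sampled at 0–45 min in triplicate, quenched with cold acetonitrile plus internal standard. Parent measured by LC-MS/MS. Midazolam as positive control; no-NADPH negative control.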

[4] = Half life in pooled female rat liver microsomes at 3 uM preincubated for 5 mins followed by NADPH addition measured after 45 mins by LC-MS/MS method; type: ADME, microsome
Outline: (§2)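 Pooled female or male rat liver microsomes (0.3 mg protein/mL) with 3 μM substrate in 0.1 M phosphate buffer pH 7.4, pre-incubated 5 min at 37 °C, started with 1 mM NADPH. Samples at 0-45 min quenched in cold acetonitrile with internal standard, analysed by LC-MS/MS. Triplicates; midazolam positive control, no-NADPH negative control.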

[5] = Half life in pooled male rat liver microsomes at 3 uM preincubated for 5 mins followed by NADPH addition measured after 45 mins by LC-MS/MS method; type: ADME, microsome; outline: as §2
[6] = Intrinsic clearance in pooled male rat liver microsomes assessed per mg protein at 3 uM preincubated for 5 mins followed by NADPH addition measured after 45 mins by LC-MS/MS method; type: ADME, microsome; conditions: read-out: CLH; outline: as §1
[7] = tested on: hTERT-BJ; experiment: Cell cycle arrest in human hTERT-BJ cells transformed with hTert, small t, shRNAs against p53 and pRb and H-RasV12-ER assessed as accumulation at sub-G1 phase at 5 uM after 48 hrs; type: functional, cell-based
Outline: (§3)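 Isogenic normal and fully transformed BJ fibroblasts (hTert, small t, shRNAs to p53 and pRb, H-RasV12-ER) exposed to 5 μM for 48 h. Percentage of cells in sub-G1 phase determined as a cell death measure.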

[8] = tested on: BJ; experiment: Cell cycle arrest in human BJ cells assessed as accumulation at sub-G1 phase at 5 uM after 48 hrs; type: cell-based; outline: as §3
[9] = tested on: HCT-15; experiment: Antitumor activity against human HCT15 cells xenografted in BALB/c athymic nu/nu mouse assessed as tumor growth inhibition at 60 mg/kg, iv bid administered every 4 days; type: functional, organism-based
Outline: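 Female BALB/c nu/nu mice bearing subcutaneous HCT15 xenografts (groups of 6). Paclitaxel 60 mg/kg given via tail vein twice every 4 days in ethanol:Tween 80:5% glucose (5:15:80). Tumor volumes tracked; mean ± SEM, two-way ANOVA vs vehicle.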

SMILES	fold change (FC) [1]	fold change (FC) [2]	other results
COc1cccc2c(/C(C#N)=C/c3cccc4cnccc34)c[nH]c12	2.7	3.9	–
Cc1[nH]c2ccccc2c1/C(C#N)=C/c1cccc2cnccc12	0.7	1.1	–
NC(=O)/C(=C\c1cccc2cnccc12)c1c[nH]c2ccccc12	0.6	1.3	–
N#C/C(=C\c1cccc2cnccc12)c1c[nH]c2ncccc12	1.4	1.8	–
COc1ccc2[nH]cc(/C(C#N)=C/c3cccc4cnccc34)c2c1	3.2	3	microsomal CLint at 3 µM [3]: 66 µL/min/mg; half-life at 3 µM [4]: 33.4 min; half-life at 3 µM [5]: 21.8 min; microsomal CLint at 3 µM [6]: 106 µL/min/mg
O=C(Nc1cccc2cnccc12)c1c[nH]c2ccccc12	0.4	1.4	–
N#C/C(=C\c1cccc2cnccc12)c1c[nH]c2ccc(OCCCN3CCCC3)cc12	6	0.9	Activity [7]: inactive; Activity [8]: Non-Toxic
CC(=O)Nc1ccc2[nH]cc(/C(C#N)=C/c3cccc4cnccc34)c2c1	0.5	1.2	–
N#C/C(=C\c1cccc2cnccc12)c1c[nH]c2c(CN3CCCC3)cccc12	3.7	0.8	–
COCCOc1ccc2[nH]cc(/C(C#N)=C/c3cccc4cnccc34)c2c1	3.2	1.6	Activity [7]: inactive; Activity [8]: Non-Toxic
N#C/C(=C/c1cccc2cnccc12)c1nc2ccccc2[nH]1	1.2	1.1	Activity [7]: inactive; Activity [8]: Non-Toxic
N#C/C(=C\c1cccc2cnccc12)c1c[nH]c2cccc(Br)c12	0.5	1.1	–
N#C/C(=C\c1cncc2cnccc12)c1c[nH]c2ccccc12	1	1.4	–
N#C/C(=C\c1cccc2cnccc12)c1c[nH]c2ccc(CN3CCCC3)cc12	3.3	1	–
N#C/C(=C\c1cccnc1)c1c[nH]c2ccccc12	1.1	1.2	–
COc1ccc2c(/C(C#N)=C/c3cccc4cnccc34)c[nH]c2c1	2.6	4.3	–
N#C/C(=C\c1cccc2cnccc12)c1c[nH]c2ccc(F)cc12	0.5	0.9	–

SMILES	fold change (FC) [1]	fold change (FC) [2]	other results
N#C/C(=C\c1cccc2cccnc12)c1c[nH]c2ccccc12	0.6	1.3	–
N#C/C(=C\c1cccc2cnccc12)c1n[nH]c2ccccc12	2	1.4	–
C(=C\c1c[nH]c2ccccc12)/c1cccc2cnccc12	5.4	1.3	Activity [7]: inactive; Activity [8]: Non-Toxic
N#C/C(=C\c1cccc2ncccc12)c1c[nH]c2ccccc12	0.7	10.5	Activity [7]: Active; Activity [8]: Toxic
Cn1cc(/C(C#N)=C/c2cccc3cnccc23)c2ccccc21	1.6	1.1	–
N#C/C(=C\c1cccc2cnccc12)c1c[nH]c2ccc(Cl)cc12	2	1.4	–
N#C/C(=C\c1cncc2ccccc12)c1c[nH]c2ccccc12	0.7	1.3	Activity [7]: inactive; Activity [8]: Non-Toxic
N#C/C(=C\c1ccnc2ccccc12)c1c[nH]c2ccccc12	0.4	1.4	–
N#C/C(=C\c1cccc2cnccc12)c1c[nH]c2cc(CN3CCCC3)ccc12	5.7	1.1	–
N#C/C(=C\c1cccc2cnccc12)c1c[nH]c2ccc(OCCC3OCCO3)cc12	0.7	1	–
CC(=O)O[C@H]1C(=O)[C@@]2(C)[C@H]([C@H](OC(=O)c3ccccc3)[C@]3(O)C[C@H](OC(=O)[C@H](O)[C@@H](NC(=O)c4ccccc4)c4ccccc4)C(C)=C1C3(C)C)[C@]1(OC(C)=O)CO[C@@H]1C[C@@H]2O	–	–	TGI [9]: inactive
N#C/C(=C\c1cccc2cnccc12)c1c[nH]c2cc(Br)ccc12	0.7	1.6	–
N#C/C(=C\c1cccc2ccncc12)c1c[nH]c2ccccc12	0.7	1.5	–
N#C/C(=C\c1cccc2cnccc12)c1c[nH]c2c(Br)cccc12	2.2	1.4	–
N#CC(Cc1cccc2cnccc12)c1c[nH]c2ccccc12 (configuration not stated)	0.3	1.2	–
N#C/C(=C\c1cccc2cnccc12)c1c[nH]c2ccc([N+](=O)[O-])cc12	0.6	0.9	–
N#C/C(=C\c1cccc2cnccc12)c1c[nH]c2ccc(Br)cc12	4	2.1	microsomal CLint at 3 µM [3]: 53 µL/min/mg; half-life at 3 µM [4]: 43.8 min; half-life at 3 µM [5]: 19.6 min; microsomal CLint at 3 µM [6]: 118 µL/min/mg

From ChEMBL document CHEMBL4270554, “Discovery of the cancer cell selective dual acting anti-cancer agent (Z)-2-(1H-indol-3-yl)-3-(isoquinolin-5-yl)acrylonitrile (A131)” (Eur J Med Chem, 2018)
